Data published in PubChem BioAssay AID624362 (Broad Institute, 2012).
Activity calls are given as the source filed them.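 The calls were made as follows: active = compounds cutting cell ATP signal whose AC50 is at most twice their top valid dose; inconclusive = flat curve with 30 to 70% signal loss, or poor fit; inactive = the rest.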

Test system: MALME3 melanoma viability, CellTiter-Glo ATP luminescence, 24 h
Test: MALME3 melanoma cell viability loss, dose response, orthogonal assay for MITF inhibitor project, CellTiter-Glo luminescence, dry powder, set 3 (AID 624362)
In short: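 Material: MALME3 melanoma cell line | Buffer or medium: Phenol-red-free IMDM supplemented with 10% FBS | Incubation: Compound exposure at 37 °C, cells plated one day earlier | Technique: CellTiter-Glo luminescence measuring cellular ATP | Read-out: Cell viability inferred from cellular ATP level | Controls: Parthenolide at 27 µM as positive control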

SMILES | AC50
O=C1C=C(NS(=O)(=O)c2ccc(Br)cc2)C(=O)c2ccccc21 | 14.3 µM
NC1=C(NS(=O)(=O)c2ccccc2)C(=O)c2ccccc2C1=O | 15 µM
NC1=C(NS(=O)(=O)c2cccs2)C(=O)c2ccccc2C1=O | 16.8 µM
COC1=C(NS(=O)(=O)c2ccc(Br)cc2)C(=O)c2ccccc2C1=O | 14.7 µM
COC1=C(NS(=O)(=O)c2cccs2)C(=O)c2ccccc2C1=O | 23.4 µM
COC1=C(Nc2ccccc2)C(=O)c2ccccc2C1=O | 7.46 µM
O=C1C=C(NS(=O)(=O)c2ccccc2)C(=O)c2ccccc21 | 11.6 µM
O=C1C=C(NS(=O)(=O)c2cccs2)C(=O)c2ccccc21 | 15.3 µM
O=C1C(NS(=O)(=O)c2ccccc2)=C(c2ccccc2)C(=O)c2ccccc21 | > 70 µM (inactive)
O=C1C=C(Nc2ccccc2)C(=O)c2ccccc21 | 2.89 µM
O=C1C(Nc2ccccc2)=C(c2ccccc2)C(=O)c2ccccc21 | 36 µM
NC1=C(NS(=O)(=O)c2ccc(Br)s2)C(=O)c2ccccc2C1=O | > 70 µM (inactive)
